Where two headings read alike, the source gives them in different places.
Columns and labels:
K562 cell line = assay: CCK-8 antiproliferative assay, K562; assay type: cell-based; details: for IC50: read-out: IC50 (µM) K562
Procedure, shortened: (§1)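 Cells were grown in RPMI-1640 with 10% FBS at 37 °C in 5% CO2. About 3.5 × 10^3 cells/well were seeded, grown 24 h, then given test compound at several concentrations for 72 h in triplicate wells. CCK-8 was added for 2–3 h and OD read at 450 nm to give inhibition rate or IC50. K562 screen: mean of ≥2 independent experiments. Five-line panel: mean ± SD of three.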

A549 = assay: CCK-8 antiproliferative assay, A549; assay type: cell-based; details: read-out: IC50 (µM) A549
Procedure, shortened: as §1

Hela = assay: CCK-8 antiproliferative assay, Hela; assay type: cell-based; details: read-out: IC50 (µM) Hela
Procedure, shortened: as §1

H22 = assay: CCK-8 antiproliferative assay, H22; assay type: cell-based, mouse; details: read-out: IC50 (µM) H22
Procedure, shortened: as §1

normal cell line HFL-1 = assay: CCK-8 assay, normal cell line HFL-1; assay type: cell-based; details: read-out: IC50 (µM) HFL-1
Procedure, shortened: as §1

[1] = system: colchicine binding site on tubulin; assay: [3H]-colchicine competition scintillation proximity assay; details: tubulin 1 µM, [3H]-colchicine 5 µM
Procedure, shortened: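 Competition scintillation proximity assay. Test compound was added to buffer (80 mM PIPES pH 6.8, 1 mM EGTA, 1 mM MgCl2, 10% glycerol, 1 mM GTP) containing tubulin 1 µM, then [3H]-colchicine 5 µM. After 2 h incubation, streptavidin-labelled SPA beads were added and radioactivity counted. Percent inhibition of colchicine binding was reported as mean ± SD of three independent experiments.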

H22 allograft = H22 allograft mice model, in vivo antitumor effect; details: 20 mg/kg i.v. once a day, three weeks; for tumour growth inhibition (TGI) value: by tumour weight
Procedure, shortened: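 H22 cells in log phase (1 × 10^7 cells/mL, 0.1 ml) were injected s.c. into the right flank. Tumour size and body weight were recorded every two days. Mice were sacrificed at about 21 days. TGI (%) = (1 − Wt/Wc) × 100, using mean tumour weights.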

K562 cells [2] = assay: Confocal immunofluorescence assay of microtubule networks; assay type: cell-based; details: 48 h, 15, 30, 60 nM
K562 cells [3] = assay: Annexin V-FITC/PI apoptosis flow cytometry; assay type: cell-based; details: 60 nM, 48 h, control 2.47%
Bcl-2 protein family = assay: Western blot of apoptosis associated proteins; assay type: cell-based; details: K562, 48 h, western blotting
Procedure, shortened: (§2)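 K562 cells were treated with or without test compound at several concentrations for 48 h. They were lysed in cold buffer with PMSF and centrifuged at 14,000 rpm for 15 min, and protein was quantified by BCA. Equal protein was run on SDS-PAGE, blotted to PVDF, blocked in 5% skim milk for 2 h, probed overnight at 4 °C, then secondary antibody for 1–2 h, and detected by ECL with densitometry. Targets: Cdc-2, Cyclin B1, Cdc25c; Bad, Bax, Bcl-2, Bcl-xl; GAPDH reference.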

K562 cells [4] = assay: PI cell cycle flow cytometry; assay type: cell-based; details: 48 h, untreated 12.99 ± 0.26%
[5] = system: Cyclin B1, Cdc-2 and Cdc-25c; assay: Western blot of G2/M phase associated proteins; assay type: cell-based; details: K562; 48 h; western blotting; dose-dependent
Procedure, shortened: as §2

MDA-MB-231 cells [6] = assay: Transwell migration assay; assay type: cell-based; details: 60 nM, untreated 231.3 ± 12.2
MDA-MB-231 cells [7] = assay: Transwell invasion assay; assay type: cell-based; details: 60 nM, untreated 81.3 ± 5.7
HUVEC = assay: Inhibition of HUVEC proliferation; assay type: cell-based, human; details: read-out: IC50 in inhibiting the proliferation of HUVEC
HUVECs [8] = assay: HUVEC wound healing assay; assay type: cell-based, human; details: 24 h, dose-dependent
Procedure, shortened: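 HUVECs were seeded at 5 × 10^5 cells/well overnight and incubated with or without test compound at several concentrations for 24 h. The monolayer was then scratched with a pipette tip and washed with PBS. The wound was imaged at 100× and imaged again after a further 24 h of culture.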

HUVECs [9] = assay: HUVEC tube formation assay on Matrigel; assay type: cell-based, human; details: 60 nM
H22 tumour = assay: Immunohistochemistry of tumour tissue; assay type: in vivo, mice; details: H22 tumours; 20 mg/kg; IHC; vs control group
Procedure, shortened: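 Tumours came from the vehicle, CA-4 20 mg/kg and test compound 20 mg/kg allograft groups. They were fixed in 4% paraformaldehyde overnight, paraffin-embedded and sectioned. Sections were blocked with 1% BSA for 20 min, incubated with CD31 or Ki67 primary antibody overnight at 4 °C, then HRP goat anti-rabbit for 1 h, developed with DAB and counterstained with haematoxylin. CD31 staining gave microvessel density.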

[10] = H&E staining of vital organs, in vivo safety; details: mice; 20 mg/kg; heart, liver, spleen, lung, kidney
Procedure, shortened: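 Heart, liver, spleen, lung and kidney came from the H22 allograft mice at sacrifice: vehicle, CA-4 20 mg/kg and test compound 20 mg/kg groups. Organs were fixed in 4% paraformaldehyde overnight, paraffin-embedded, sectioned and stained with haematoxylin and eosin.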

K562 cells [11] = assay: Hoechst 33342 staining; assay type: cell-based; details: 48 h
[12] = Homo sapiens, K562, 72 h, read-out: Inhibition rate (%)

**Q.** Which IC50 (K562 cell line; Homo sapiens, K562, 72 h) does the source give for `COc1ccc(/C=C\c2cc(OC)c(OC)c(OC)c2)cc1O` [CA-4, Combretastatin A-4, reference compound] here?
**A.** 0.004 ± 0.001 µM

**Q.** What about the inhibition at 0.1 µM (K562 cell line; [12]) of the same compound?
**A.** 88.3%

**Q.** And the inhibition at 1 µM (K562 cell line; [12])?
**A.** 92%

**Q.** And the IC50 (A549; Homo sapiens, A549, 72 h)?
**A.** 0.032 ± 0.005 µM

**Q.** And the IC50 (Hela; Homo sapiens, HeLa, 72 h)?
**A.** 0.026 ± 0.006 µM

**Q.** And the IC50 (H22; Mus musculus, H22, 72 h)?
**A.** 0.01 ± 0.002 µM

**Q.** What about the IC50 (normal cell line HFL-1; Homo sapiens, HFL1, 72 h) of the same compound?
**A.** 0.139 ± 0.017 µM

**Q.** What about the “Inhibition (%) of colchicine binding” value ([1]; compound 1 µM) of the same compound?
**A.** 78.55 ± 1.85%

**Q.** What about the “Inhibition (%) of colchicine binding” value ([1]; compound 5 µM) of the same compound?
**A.** 87.35 ± 1.37%

**Q.** And the “tumour growth inhibition (TGI) value” (H22 allograft)?
**A.** 59.19%

**Q.** With “2-methoxy-4-((4,5,6-trimethoxy-2,3-dihydro-1H-inden-2-yl)methyl)phenol [Compound 12d]” as the compound, how does the “Inhibition rate (%)” value (K562 cell line; K562, 0.1 µM, CCK-8, 72 h) read?
**A.** 78.82%

**Q.** What about the “Inhibition rate (%)” value (K562 cell line; K562, 1 µM, CCK-8, 72 h) of the same compound?
**A.** 80.57%

**Q.** And the IC50 (K562 cell line; K562, CCK-8, 72 h, mean ± SD)?
**A.** 0.028 ± 0.007 µM

**Q.** And the IC50 (A549; A549, CCK-8, 72 h, mean ± SD)?
**A.** 0.087 ± 0.009 µM

**Q.** What about the IC50 (Hela; Hela, CCK-8, 72 h, mean ± SD) of the same compound?
**A.** 0.078 ± 0.005 µM

**Q.** And the IC50 (H22; H22, CCK-8, 72 h, mean ± SD)?
**A.** 0.068 ± 0.008 µM

**Q.** And the IC50 (normal cell line HFL-1; normal cell line HFL-1, CCK-8, 72 h, mean ± SD)?
**A.** 0.271 ± 0.031 µM

**Q.** What about the “Inhibition (%) of colchicine binding” value ([1]; compound 1 µM) of the same compound?
**A.** 59.81 ± 3.84%

**Q.** What about the “Inhibition (%) of colchicine binding” value ([1]; compound 5 µM) of the same compound?
**A.** 71.43 ± 1.03%

**Q.** What about the “effect on microtubule networks” value (K562 cells [2]) of the same compound?
**A.** caused disorder and destruction of microtubule networks

**Q.** And the “percent of total apoptosis cells” value (K562 cells [3])?
**A.** 57.90%

**Q.** And the “expression of antiapoptotic proteins Bcl-2 and Bcl-xl” value (Bcl-2 protein family)?
**A.** downregulated

**Q.** What about the “expression level of proapoptotic proteins Bax and Bad” value (Bcl-2 protein family; dose-dependent) of the same compound?
**A.** upregulated

**Q.** And the “population at the G2/M phase” value (K562 cells [4]; 15 nM)?
**A.** 16.07 ± 0.83%

**Q.** And the “population at the G2/M phase” value (K562 cells [4]; 30 nM)?
**A.** 21.23 ± 1.14%

**Q.** What about the “population at the G2/M phase” value (K562 cells [4]; 60 nM) of the same compound?
**A.** 24.66 ± 0.63%

**Q.** And the “expression levels of Cyclin B1, Cdc-2 and Cdc-25c” value [5]?
**A.** down-regulate

**Q.** And the “number of migrated cells” value (MDA-MB-231 cells [6])?
**A.** 124.0 ± 9.2

**Q.** What about the “number of invaded cells” value (MDA-MB-231 cells [7]) of the same compound?
**A.** 51.3 ± 2.5

**Q.** And the IC50 (HUVEC)?
**A.** 2260 ± 380 nM

**Q.** And the “wound healing effect of HUVECs” value (HUVECs [8])?
**A.** the wound healing effect was disrupted

**Q.** What about the “tube formation (capillary-like tubular networks) of HUVECs” value (HUVECs [9]) of the same compound?
**A.** almost all of the tube-like structure was broken

**Q.** What about the body weight (H22 allograft) of the same compound?
**A.** no obvious body weight loss

**Q.** And the “tumour growth inhibition (TGI) value” (H22 allograft)?
**A.** 74.94%

**Q.** And the Ki67-positive cells (H22 tumour)?
**A.** decreased number of Ki-67 positive cells

**Q.** What about the “microvessel density (MVD), CD31” value (H22 tumour) of the same compound?
**A.** lower MVD level

**Q.** What about the “pathological damage of vital organs (H&E)” value [10] of the same compound?
**A.** without obvious pathological damage

**Q.** And the “apoptosis morphology and nucleus changes” value (K562 cells [11])?
**A.** induced K562 cells nuclear fragmentation and cell morphology changes
